# The list is not random: actives were taken first. Their share in the collection is about 0.79%.
# bIAP inh = intestinal alkaline phosphatase (bovine) inhibition; 190,000 tested, under 10 active; inhibition, % at 20 µM; AID 1019; purified bovine IAP, CDP-star luminescence, 30 min;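 active = over 50% inhibition of intestinal alkaline phosphatase at 20 µM in the single-dose screen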
#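 System: Purified bovine intestinal alkaline phosphatase (IAP) enzyme | Input: IAP diluted 1/65,000,000 in the well | Also added: CDP-star chemiluminescent phosphatase substrate, 30 µM final | Dosing: 20 µM single dose | Times: Enzyme reaction for 30 min at room temperature | Detection: Luminescence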
# hIAP act = increases human intestinal alkaline phosphatase activity; purified human IAP, CDP-Star luminescence, 30 min; hits give high values; 1 = vehicle-only enzyme, 0 = enzyme-free background; activation factor at 10 µM; actives 0.16% (n = 330,000);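 active = activation factor of the enzyme at least 2-fold when tested at 20 µM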
# Target sequence (P09923 whole entry, looked up): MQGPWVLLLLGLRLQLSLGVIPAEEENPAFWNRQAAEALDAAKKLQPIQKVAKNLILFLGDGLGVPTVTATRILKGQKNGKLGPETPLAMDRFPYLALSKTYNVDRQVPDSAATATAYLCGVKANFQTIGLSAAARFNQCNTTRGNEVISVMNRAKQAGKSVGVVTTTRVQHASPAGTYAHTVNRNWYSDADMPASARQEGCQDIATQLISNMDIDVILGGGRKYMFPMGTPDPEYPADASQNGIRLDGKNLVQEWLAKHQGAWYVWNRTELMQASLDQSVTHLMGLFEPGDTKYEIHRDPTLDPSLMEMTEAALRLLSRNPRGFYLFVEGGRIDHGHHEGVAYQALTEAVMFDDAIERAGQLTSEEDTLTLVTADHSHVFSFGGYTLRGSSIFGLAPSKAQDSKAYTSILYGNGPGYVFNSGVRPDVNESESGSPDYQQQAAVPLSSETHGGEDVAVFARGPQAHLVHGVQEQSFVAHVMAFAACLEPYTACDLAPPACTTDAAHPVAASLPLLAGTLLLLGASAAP
# mIAP activ = increases mouse intestinal alkaline phosphatase activity. muIAP, CDP-Star luminescence, 30 min; hits give high values; 1 = vehicle-only enzyme signal, 0 = enzyme-free wells. activation factor at 10 µM. actives 0.24% (n = 330,000);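 active = activation factor of at least 2 at 20 µM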
#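 Assay system: mouse IAP enzyme; Reagent: CDP-Star chemiluminescent phosphatase substrate; Compound: DMSO-dissolved test compounds; Incubation: 30 min, room temperature; Technique: luminescence from enzymatic CDP-Star hydrolysis; Controls: DMSO-only wells and no-enzyme negative control.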
# mIAP block = mouse IAP inhibition; inhibition, % at 10 µM; AID 2806; purified mouse IAP, CDP-Star luminescence, 30 min; actives 0.2% (n = 330,000);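 active = inhibition of at least 40% at 10 µM in the primary screen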;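 also: plate controls were DMSO with enzyme for no effect and no enzyme wells for full effect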
# bIAP act = intestinal alkaline phosphatase (bovine) activation; purified bovine IAP, CDP-star luminescence, 30 min; hits give high values; fold of DMSO-control signal, blank-subtracted; activation factor at 20 µM; actives 0.17% (n = 200,000); AID 1016;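 active = activation factor of 2 or more at 20 µM, a signal rise over negative controls twice the positive control's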
# hIAP inh = blocks human intestinal alkaline phosphatase; P09923; purified IAP, CDP-Star luminescence, 30 min; inhibition, % at 10 µM; actives 0.12% (n = 330,000);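 active = inhibition reaching a set limit with compound at 10 µM in the primary screen, cut at about 35% in these data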;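 also: plate controls were DMSO wells with enzyme for no effect and no-enzyme buffer wells for full effect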
# hIAP act confirm = human IAP activation confirmation; shares compounds with hIAP act; purified IAP, CDP-Star luminescence, 30 min; hits give low values; activation (%Activity, negative = activation), % at 8.3 µM; actives 10% (n = 880); AID 434926;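 active = at least twofold enzyme activation in any of six single-dose repeats, which the averaged readout prints as negative percent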
# Numbers without * were called inactive; i = inactive; / = not tested or not shown.
SMILES,bIAP inh,hIAP act,mIAP activ,mIAP block,bIAP act,hIAP inh,hIAP act confirm
CCOC(=O)N1CCN(S(=O)(=O)c2ccc3c4c(cccc24)C(=O)N3)CC1,/,1.2,0.99,1,/,-21,/
COc1cc(NC(=O)CNc2ccc(Cl)c(S(=O)(=O)N3CCOCC3)c2)cc(OC)c1,/,0.99,1.1,-10,/,1,/
COc1ccc(O)c(/C=N/NC(=O)c2cccc(N3CCCC3=O)c2)c1,/,2*,1.1,-10,/,-105,-1
O=C(NNC(=O)c1n[nH]c(=O)c2ccccc12)c1ccc(Br)cc1,/,2.1*,0.85,15,/,-113,-12
Cc1cccc(SCc2noc(C(=O)NCC3CCCO3)c2C(=O)O)c1 (stereo not drawn),-2,0.65,0.96,4,1,35*,-213*
CCN1CCN(CCCNC(=O)CS(=O)(=O)Cc2nc(-c3cccc(OC)c3)oc2C)CC1,/,1,1.1,-6,/,-4,/
COc1ccc(CNC(=O)CSCc2cnn(-c3ccccc3)c2-n2cccc2)cc1,-146,1.1,1,-5,2.5*,-15,/
O=C(CSc1n[nH]c(-c2ccccn2)n1)Nc1ccc(F)cc1,/,1.4,0.93,7,/,-40,/
Cc1ccc(C)c(NCC(=O)NNC(=S)Nc2ccccc2)c1,-16,2*,0.84,16,1.2,-103,-39
CCOC(=O)c1c(S(=O)(=O)NCC(=O)NCc2ccc(C)cc2)c(C)n(C)c1C,/,0.87,0.97,3,/,13,/
CC(C)CCNc1ncnc2c1nnn2Cc1ccccc1Cl,7,0.2,0.96,4,0.9,80*,40
O=C(NN1C(=O)/C(=C/c2ccc(O)cc2)SC1=S)c1cccc(O)c1,/,0.63,0.77,23,/,37*,-5
CC(=O)Nc1ccc(S(=O)(=O)NNC(=O)C(=O)NNc2ccccn2)cc1,/,2.8*,0.93,7,/,-185,-31
COc1ccc(C(=O)OCC(=O)c2ccc(CNC(C)=O)s2)cc1,/,1.1,1.1,-10,/,-10,/
COc1ccc(-c2csc(Nc3ccc(S(N)(=O)=O)cc3)n2)cc1,21,1.1,1.1,-15,0.8,-13,/
O=C(CCCC(=O)N/N=C\c1ccccn1)N/N=C\c1ccccn1,-6,2*,1,-4,1.1,-102,2
Cc1ccc(N(CC(N)=O)C2SC(=O)N(C)C2=O)cc1 (stereo not drawn),-6,0.35,0.91,9,1.1,65*,-76
O=C(CN1CCN(C(=O)N2CCCCC2)CC1)Nc1ccc(F)cc1,-4,2.3*,1.1,-9,1,-127,-97*
O=c1c(O[C@@H]2O[C@H](CO)C(O)C2O)c(-c2ccc(O)c(O)c2)oc2cc(O)cc(O)c12 (stereo partly drawn),/,0.41,0.62,38,/,59*,4
O=C(c1cnn2c(C(F)(F)F)cc(-c3ccc(Br)cc3)nc12)N1CCOCC1,-1,/,/,/,1,/,/
CC1OC(Oc2c(-c3cc(O)c(O)c(O)c3)oc3cc(O)cc(O)c3c2=O)C(O)C(O)C1O (stereo not drawn),/,1.1,0.86,14,/,-11,/
Cc1cc(C(=O)NNC(=O)CCCCC(=O)NNC(=O)c2cc(C)[nH]n2)n[nH]1,20,3.5*,0.73,27,0.8,-254,-79
O=C(Cc1ccc(S(=O)(=O)N2CCOCC2)s1)NCCOc1ccccc1,/,1.2,1,-3,/,-19,/
O=C(CC1CCCCC1)Nc1ncn[nH]1,-183,2*,1.1,-10,2.8*,-102,-53
COc1cccc(/C=N/Nc2nc(-c3cccnc3)nc3ccccc23)c1,/,0.42,0.98,2,/,58*,0
SMILES,bIAP inh,hIAP act,mIAP activ,mIAP block,bIAP act,hIAP inh,hIAP act confirm
O=C(c1ccc(Cl)cc1)N(Cc1cccs1)C1CCS(=O)(=O)C1 (stereo not drawn),1,1,1,-1,1,-2,/
Cc1cccc(NC(=O)C2CC(=O)n3cnnc3S2)c1 (stereo not drawn),-1,2.1*,0.91,9,1,-114,-12
O=C(NCc1cccnc1)Nc1cccc(C(F)(F)F)c1,/,1.2,1.1,-8,/,-20,/
COC(CNC(=O)CNC(=S)N(CCCN1CCOCC1)Cc1cccs1)OC,8,1.3,1.2,-18,0.9,-28,/
O=C(CNC(=S)N(CCCN1CCOCC1)Cc1cccs1)NCc1ccc(Cl)cc1,/,2.9*,1.1,-8,/,-186,-51
CNc1ccc(S(=O)(=O)NCC(=O)NCCCc2ccccc2)cc1[N+](=O)[O-],/,0.65,1.1,-9,/,35*,5
O=C(O)c1cccc(CSc2n[nH]c(-c3ccc(Cl)cc3Cl)n2)c1,23,0.6,1,-2,0.8,40*,-18
CCCCNC(=O)CCC(=O)NNc1nc2ccccc2c2nc(C)nn12,22,2.5*,0.78,22,0.8,-154,8
Cc1cc(Cl)ccc1NC(=O)C(=O)N/N=C/c1ccc2c(c1)OCO2,/,1.1,0.97,3,/,-11,/
COc1ccc(NC(=O)c2cc(-c3ccccc3Cl)on2)cc1OC,/,1,0.83,17,/,-4,/
C#CCOCCOCCOCCNc1nc(N2CCOCC2)nc(N2CCN(C(=O)CCCCCCCCCCNC(=O)[C@@H](CCSC)n3cc(CCO)nn3)CC2)n1,/,0.97,1.3,-27,/,3,/
Cc1ccc2c(c1)c1c3n2CCCN(Cc2ccccc2)C3CCC1 (stereo not drawn),9,0.86,0.91,9,0.9,14,/
NS(=O)(=O)c1ccc(SCc2ccccc2)nc1,/,1.1,0.98,2,/,-6,/
CC(C)OCCCNC(=O)Cn1nc(-c2ccccc2)ccc1=O,3,1.1,1.1,-13,1,-9,/
CC1CCCC/C1=N/Nc1ccc([N+](=O)[O-])cc1[N+](=O)[O-] (stereo not drawn),/,0.63,0.81,19,0.1,37*,8
CC(C)(C)c1ccc(C(=O)Nc2ccc(CN3CCS(=O)(=O)CC3)cc2)cc1,/,0.61,0.96,4,/,39*,-54
Cc1cc(-c2ccco2)n2c(nc3ccccc32)c1C#N,-6,0.99,0.96,4,1.1,1,/
Cc1nc(N2CCCCC2)sc1C(=O)c1ccc(Cl)c([N+](=O)[O-])c1,-8,0.81,0.88,12,1.1,19,/
COc1cc(/C=C/C(=O)c2ccc(C)c([N+](=O)[O-])c2)cc(OC)c1O,14,0.53,0.61,38,0.9,47*,18
Cc1ccc(NCc2ccc([N+](=O)[O-])s2)cc1,/,0.63,0.94,6,/,37*,26
COc1ccccc1C1CN(c2ccccc2)N=C1c1cccs1 (stereo not drawn),-25,0.4,1.5,-53,1.2,60*,-128*
O=C(CC(=O)c1ccccc1)Nc1ccccn1,/,0.58,1,-1,/,42*,-16
CCc1cc(-c2n[nH]c(C)c2-c2nc3ccccc3s2)c(O)cc1OCC(=O)NN,-103,2.3*,1.1,-15,2*,-130,-9

# High-throughput results deposited in PubChem by Sanford-Burnham Center for Chemical Genomics.
